ChEMBL document CHEMBL2010680, “Short cyclic peptides derived from the C-terminal sequence of α1-antitrypsin exhibit significant anti-HIV-1 activity” (Bioorg Med Chem Lett, 2012)
Peptide text beside a SMILES is read from it.

Legend:
[1] = tested on: Human immunodeficiency virus 1; assay: Antiviral activity against Human immunodeficiency virus 1 3B infected in human MT2 cells assessed as inhibition of viral replication after 4 days by ELISA; type: functional, organism-based; conditions: MT2, 96 h
Summary of the method: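 Read-out is HIV-1 gag p24 antigen in culture supernatants, measured by ELISA and collected on the fourth day post-infection.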

[2] = Cytotoxicity against human MT2 cells after 4 days by XTT assay; type: cell-based
Summary of the method: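 Peptide at graded concentrations was added to an equal volume of MT-2 cells (5 × 10^5/ml) and incubated 4 days at 37 °C. XTT (1 mg/ml) was added, and 4 h later soluble formazan was read at 450 nm with a 650 nm reference. CC50 was calculated from the dose-response.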

[3] = Inhibition of Human immunodeficiency virus 1 3B envelope glycoprotein-mediated cell-cell fusion of infected H9 cells to human MT2 cells measured 2 hrs after wash out by fluorescence analysis; type: cell-based; conditions: MT2, 2 h
Summary of the method: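 Fluorescence-labeled H9/HIV-1 IIIB cells were washed, then mixed with MT-2 cells at 1:5 for 2 h at 37 °C, without or with peptide at graded concentrations. Fused cells were counted by fluorescence microscopy, percent inhibition of fusion was calculated, and IC50 was derived from the dose-response.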

[4] = tested on: Human immunodeficiency virus 1; assay: Antiviral activity against Human immunodeficiency virus type 1 SF162 pseudovirus expressing envelope glycoprotein 160 infected in human U87 cells after 48 hrs by luminometric analysis; type: functional, cell-based, U-87MG ATCC; conditions: Human immunodeficiency virus 1, SF162 ISOLATE, U-87 MG
Summary of the method: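 U87-CCR5 cells were seeded overnight. Pseudovirus (1 ng p24/well) was preincubated with peptide at the indicated concentration for 30 min at 37 °C, then added to the cells for 48 h. Cells were washed with PBS and lysed, and luciferase activity was measured by luminometer. Each peptide was tested in triplicate; data are mean ± SD.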

Row | Molecule | IC50 [1] [µM] | CC50 at 96 h [2] [µM] | IC50 [3] [µM] | IC50 [4] [µM]
1 | CSCC[C@@H]1NC(=O)[C@H](CC(C)C)NC(=O)[C@H](Cc2ccccc2)NC(=O)[C@H](C(C)C)NC(=O)[C@H](CCC(=O)O)NC(=O)[C@@H]2CCCN2C(=O)[C@H](CS)NC1=O (cyclo(CPEVFLM)) | > 100 | > 200 | > 200 | 
2 | CSCC[C@@H]1NC(=O)[C@H](CC(C)C)NC(=O)[C@H](Cc2ccccc2)NC(=O)[C@H](C(C)C)NC(=O)[C@H](Cc2ccccc2)NC(=O)[C@@H]2CCCN2C(=O)[C@H](CS)NC1=O (cyclo(CPFVFLM)) | 8.96 | > 200 | 67.2 | 5.95
3 | H-PEVFLM-OH | > 100 |  | > 200 | 
4 | H-FVFLM-OH | > 100 |  |  | 
5 | CC(C)C[C@@H]1NC(=O)[C@H](Cc2ccccc2)NC(=O)[C@H](C(C)C)NC(=O)[C@H](Cc2ccccc2)NC(=O)[C@@H]2CCCN2C(=O)[C@H](CS)NC(=O)[C@H](CCCNC(=N)N)NC1=O (cyclo(CPFVFLR)) | 74.1 | > 200 | 74 | 
6 | H-EFVFLM-OH | > 100 |  |  | 
7 | H-PFVFLR-OH | > 100 |  | > 200 | 
8 | CC(C)C[C@@H]1NC(=O)[C@H](Cc2ccccc2)NC(=O)[C@H](C(C)C)NC(=O)[C@H](Cc2ccccc2)NC(=O)[C@@H]2CCCN2C(=O)[C@H](CS)NC(=O)[C@H](CCC(=O)O)NC1=O (cyclo(CPFVFLE)) | 55.8 | > 200 | 116 | 
9 | H-KPFVFLM-OH | > 100 |  |  | 
10 | H-NKPFVFLM-OH | > 100 |  |  | 
11 | H-PFVYLI-OH | > 100 |  |  | 
12 | H-PFVFLM-OH | > 100 |  | > 200 | 
13 | H-PFVFLE-OH | > 100 |  | > 200 | 
